Assay outcomes from PubChem BioAssay.
TAAR1 agonist: human TAAR1 agonism. 0.99% of 360,000 active. activation, % at 3 µM. CHO RD-HGA16 TAAR1, Fluo-8 calcium fluorescence; vehicle wells 0%, saturating PEA agonist 100%;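 active means activation above the mean activation of all test compounds in the run plus 3 SD, cut at about 38% in these data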
Target sequence (Q96RJ0 whole entry, looked up): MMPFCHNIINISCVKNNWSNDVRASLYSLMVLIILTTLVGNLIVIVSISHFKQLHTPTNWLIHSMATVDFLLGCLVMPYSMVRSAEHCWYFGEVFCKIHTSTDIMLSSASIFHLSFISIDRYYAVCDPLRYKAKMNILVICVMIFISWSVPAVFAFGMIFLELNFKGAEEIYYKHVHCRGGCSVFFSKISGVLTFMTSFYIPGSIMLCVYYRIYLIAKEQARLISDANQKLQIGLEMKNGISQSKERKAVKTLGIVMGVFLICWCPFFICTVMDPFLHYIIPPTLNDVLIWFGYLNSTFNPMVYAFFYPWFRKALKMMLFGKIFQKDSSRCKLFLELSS
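Test system: RD-HGA16 (CHO) cells co-expressing Gα16 and hTAAR1; dosing: one-point dosing at 3 µM (nominal); timing: 17-24 h seeding, 75 min 37 °C dye, 30 min RT; signal: kinetic Fluo-8 calcium fluorescence; read-out basis: % activation relative to PEA EC100 response; controls: DMSO and PEA EC100; replicates: n 1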
CHO parental Ca: counter-screen: ATP calcium response change in parental CHO cells; parental CHO-K1, ATP-induced calcium, Fluo-8 fluorescence; inhibition, % at 5.6 µM; 0.63% of 330,000 active; AID 463079;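 active means inhibition above that plate's mean sample inhibition plus 3 SD, cut at about 26% in these data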;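 further: 0% = ATP-challenged DMSO wells and 100% = DMSO wells without ATP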
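Material: Parental CHO cells | Reagent: ATP | Compound dosing: Single nominal dose of 5.6 µM per compound | Detection: Intracellular calcium via Fluo-8 no-wash fluorescent dye | Read-out: % inhibition of ATP-induced calcium mobilization | Benchmarks: Low control ATP plus DMSO, high control DMSO only | Replicates: Singlicate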
TAAR1 antag: antagonists of human TAAR1; CHO RD-HGA16 TAAR1, Fluo-8 calcium fluorescence, antagonist; inhibition, % at 3 µM; 1.5% of 360,000 active;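 active means inhibition above a per-plate cutoff, the mean inhibition of test compounds on that plate plus 3 SD, cut at about 49% in these data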;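 further: 0% = DMSO plus EC80 beta-PEA response and 100% = DMSO alone without agonist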
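Material: RD-HGA16 CHO cells with stable hTAAR1 and Gα16; Dosing: single nominal final test compound concentration of 3 µM; Schedule: seeding 17-24 h prior, 75-min 37 °C, 30-min RT dye loading; Detection: kinetic Fluo-8 calcium fluorescence measurement; Measure: % inhibition from peak post-agonist over basal fluorescence ratio; Benchmarks: vehicle and agonist controls.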
OX1R antag-1: human HCRTR1 antagonism; O43613; CHO/OX1R cells, Fluo-8 calcium fluorescence, orexin A; inhibition, % at 5 µM; 0.43% of 330,000 active;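 active means inhibition above its plate's threshold, mean inhibition of all tested compounds on the plate plus 3 SD, cut at about 37% in these data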;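 further: 0% = orexin A challenge wells and 100% = SB-334867-A antagonist wells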
OX1R antag-2: antagonists of human orexin 1 receptor (OX1R); O43613; OX1R-expressing cells, FRET antagonist read-out; inhibition, % at 6.6 µM; 1.8% of 330,000 active; AID 485270; in the data active means inhibition mostly above about 38%, no sharp cut-off; inactive means mostly below about 40%;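 further: 0% = agonist challenge alone and 100% = reference antagonist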
GPR7 antagonist: antagonists of human GPR7 (neuropeptides B/W receptor 1) | P48145 | GPR7-expressing cells, fluorescence antagonist assay | inhibition, % at 4.4 µM | 1.1% of 290,000 active; in the data active means inhibition above about 16%, passing the limit was not always enough;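 further: cells stimulated with the agonist NPW; 0% = agonist with vehicle and 100% = vehicle without agonist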
Target sequence (P48145 whole entry, looked up): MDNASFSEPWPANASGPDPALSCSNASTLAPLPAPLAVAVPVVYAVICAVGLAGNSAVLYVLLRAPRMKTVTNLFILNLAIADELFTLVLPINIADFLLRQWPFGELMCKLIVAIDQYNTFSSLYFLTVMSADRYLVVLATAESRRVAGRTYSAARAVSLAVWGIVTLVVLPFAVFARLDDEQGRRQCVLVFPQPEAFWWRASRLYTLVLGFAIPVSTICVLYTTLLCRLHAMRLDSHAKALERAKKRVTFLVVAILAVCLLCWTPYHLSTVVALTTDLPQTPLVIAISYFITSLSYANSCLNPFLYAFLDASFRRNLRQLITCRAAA
TAAR1 nonsel count: nonselective antagonist in TAAR1 antagonist counter-screen; counterscreen cell line, calcium fluorescence, antagonist mode; shares compounds with TAAR1 antag; 77% of 2,400 active; AID 651780; inhibition, % at 3 µM; in the data active means inhibition above about 22%;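 further: CHO-Ga16 host cells stimulated with ATP at an EC80 level; 0% = agonist EC80 plus vehicle and 100% = vehicle without agonist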
TAAR1 antag conf: human TAAR1 antagonism, confirmed; AID 651785; TAAR1-expressing cells, fluorescence antagonist read-out; 40% of 2,400 active; inhibition, % at 3 µM; shares compounds with TAAR1 antag; in the data active means inhibition above about 49%;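 further: CHO-Ga16 host cells challenged with agonist PEA near its EC80; 0% = agonist at EC80 plus vehicle and 100% = vehicle with no agonist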
Ga16 ag counter: counter-screen for TAAR1 antagonists: nonselective Ga16 agonists; shares compounds with TAAR1 antag; Ga16-expressing cells, calcium fluorescence, agonist counterscreen; 18% of 2,400 active; activation, % at 3 µM; in the data active means activation above about 12%;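 further: 0% = vehicle wells and 100% = saturating stimulus response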
TAAR1 ag count: TAAR1 agonism, antagonist counter-screen | shares compounds with TAAR1 antag | hTAAR1 cell line, fluorescence activation, agonist mode | activation, % at 3 µM | 2% of 2,400 active; in the data active means activation above about 37%;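 further: CHO cells stably expressing TAAR1 with calcium dye readout; 0% = DMSO vehicle and 100% = full agonist response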
* hit, by the source's call; nt = no result shown. The list is not random: actives were taken first. Their share in the collection is about 4.6%.

SMILES	TAAR1 agonist	CHO parental Ca	TAAR1 antag	OX1R antag-1	OX1R antag-2	GPR7 antagonist	TAAR1 nonsel count	TAAR1 antag conf	Ga16 ag counter	TAAR1 ag count
O=C(Nc1nc(-c2cc(F)ccc2F)cs1)c1cccc(N2C(=O)CCC2=O)c1	28.7	24.8	74.9*	-10.2	25.5	nt	47.6*	59.5*	21.7*	18.0
CCc1ccc(N/C(SCc2cccc(F)c2)=C(/C#N)C(=O)NCc2ccco2)cc1	11.0	-7.2	50.4*	-18.0	7.8	-10.9	0.5	15.3	1.6	4.0
CCn1c2ccccc2c2cc(NC(=O)c3cc(OC)c(OC)c(OC)c3)ccc21	-3.5	-12.0	13.7	3.4	17.1	10.0	nt	nt	nt	nt
Cc1sc2ncnc(N3CCC(C(=O)Nc4cc(Cl)ccc4Cl)CC3)c2c1C	1.1	-19.3	63.1*	-33.7	36.0	nt	30.4*	41.7	2.9	0.0
COC1=CC(C)C2CC3OC(=O)CC4C(C)=C(OC)C(=O)C(C2(C)C1=O)C34C (stereo not drawn)	1.0	nt	-0.3	nt	nt	nt	nt	nt	nt	nt
O=C(NCCC(F)(F)F)c1cccc2c(-c3ccc(F)c(F)c3)coc12	-0.4	nt	-41.3	nt	nt	nt	nt	nt	nt	nt
COc1ccc(C(C)=O)cc1CN1C(=O)C(C)ON=C1c1ccccn1 (stereo not drawn)	-0.1	nt	-20.1	nt	nt	nt	nt	nt	nt	nt
CCOc1ccc(C(=O)NCC(c2ccco2)N2CCc3ccccc3C2)cc1 (stereo not drawn)	6.7	-21.1	-65.4	-42.4	22.9	nt	nt	nt	nt	nt
CCC(=O)N1CCc2cc(S(=O)(=O)N3CCN(c4cc(Cl)ccc4C)CC3)ccc21	8.5	-17.6	-15.0	-14.9	0.1	-1.1	nt	nt	nt	nt
COc1ccc(CNC(=O)[C@H](C)N2C(=O)N3CCc4c([nH]c5ccc(OC)cc45)[C@@]3(C)C2=O)cc1	11.9	-18.8	30.4	-32.0	16.1	8.2	nt	nt	nt	nt
COc1ccc(C(CNC(=O)C(Cc2ccccc2)NC(N)=O)N(C)C)cc1 (stereo not drawn)	-3.6	-4.0	103.2*	-18.5	1.1	-12.6	5.8	-2.1	0.9	1.8
COc1cc(C2c3cc(O)c(OC)cc3CC(C(=O)O)C2CO)ccc1O (stereo not drawn)	7.6	nt	-14.8	nt	nt	nt	nt	nt	nt	nt
O=C(Nc1ccccc1)C1=C[C@@H](c2coc3ccccc3c2=O)C[C@@H](OCc2ccc(CO)cc2)O1	8.1	-26.0	51.1*	-24.1	27.3	-12.1	20.5	25.2	1.8	-1.2
COc1ccc(C(=O)NC(=S)NNC(=O)c2ccc(NC(C)=O)cc2)cc1Br	10.4	-22.5	-7.1	-32.6	11.0	-0.6	nt	nt	nt	nt
COc1ccnc(Oc2ccc(F)cc2)c1C(=O)N/C=N/OCc1ccc(F)cc1Cl	31.0	-11.3	75.7*	-17.4	22.1	-8.2	40.8*	60.6*	14.3*	16.4
Cc1cc(/C=C2\SC(=S)N(Cc3ccco3)C2=O)c(C)n1-c1ccccc1	1.8	2.4	14.4	6.9	16.6	-2.4	nt	nt	nt	nt
O=Cc1ccc(/C=C2\c3ccccc3C(=O)N2c2ccccc2)o1	1.4	nt	2.0	nt	nt	nt	nt	nt	nt	nt
O=C(NCc1ccco1)c1cccc(Nc2nc3ccc(Br)cc3[nH]2)c1	17.5	-26.2	55.5*	-22.0	19.1	-9.4	23.6*	27.1	5.0	11.9
COCCn1nnnc1CN(Cc1cccnc1)Cc1cc2cc(OC)ccc2[nH]c1=O	3.7	nt	-1.3	nt	nt	-10.4	nt	nt	nt	nt
COc1ccc(N2CCN(C(=O)c3ccc(NS(=O)(=O)c4cccc(F)c4)cc3)CC2)cc1	9.3	-6.7	27.7	-9.5	12.2	-4.6	nt	nt	nt	nt
O=S(=O)(c1cccc(F)c1)N1CCN(c2nc(-c3cccnc3)nc3ccccc23)CC1	21.0	-16.6	61.1*	-6.3	19.4	nt	24.1*	54.4*	8.5	11.4
O=C1NC[C@H](CC2CCCCC2)N(CCc2cc(C(F)(F)F)cc(C(F)(F)F)c2)C1=O	-0.2	nt	-53.7	nt	nt	nt	nt	nt	nt	nt
C/C(=N\NC(=O)c1ccncc1)c1cccc(NC(=O)c2ccc(C(C)(C)C)cc2)c1	10.4	-11.8	76.0*	-27.7	26.1	-6.5	37.0*	54.0*	10.8	8.1
CCOC(=O)C1=C(COC(=O)/C=C/c2ccc(O)c(OC)c2)NC(=O)NC1C (stereo not drawn)	25.9	-13.9	61.9*	-0.7	4.5	nt	28.4*	51.2*	12.9*	19.7
CCSc1nc2ccccc2c(=O)n1CCc1ccc(OC)c(OC)c1	4.3	-19.7	61.2*	-30.5	15.6	-12.0	29.8*	43.5	4.1	6.9
SMILES	TAAR1 agonist	CHO parental Ca	TAAR1 antag	OX1R antag-1	OX1R antag-2	GPR7 antagonist	TAAR1 nonsel count	TAAR1 antag conf	Ga16 ag counter	TAAR1 ag count
Nc1ccn([C@@H]2O[C@H](C(=O)N3CCN(C(=O)N4CCCCC4)CC3)[C@@H](O)[C@H]2O)c(=O)n1	1.3	nt	-6.2	nt	nt	nt	nt	nt	nt	nt
COc1ccc(CCN(C(=O)c2snc(C(N)=O)c2N)C(C(=O)NCC2CCCO2)c2ccc(F)cc2)cc1OC (stereo not drawn)	22.6	nt	58.4*	nt	nt	-20.4	30.7*	44.1	8.8	9.5
NC(=O)c1cccc(-c2coc3c(C(=O)NCc4cccnc4)cccc23)c1	2.4	nt	-6.3	nt	nt	nt	nt	nt	nt	nt
CN(C)C(=O)COC(=O)c1ccccc1OCC(=O)Nc1ccc(SC(F)F)cc1	16.7	-20.8	63.7*	-19.5	11.3	-6.2	32.1*	51.1*	10.6	8.2
N#C/C(=C\c1ccc(-c2ccc(C(=O)O)cc2)o1)C(=O)Nc1ccc(F)cc1	22.0	-5.3	70.1*	-13.8	16.6	-5.9	33.2*	44.8	16.6*	20.0
CC(=O)c1cccc(NC(=O)c2cccc3c(-c4cccnc4)coc23)c1	17.0	nt	75.2*	nt	nt	nt	30.6*	52.0*	11.2	10.2
Cc1ccc(NC(=O)[C@@H]2O[C@H](CO)[C@@H](O)[C@H]2O)cc1C(F)(F)F	4.9	nt	1.3	nt	nt	nt	nt	nt	nt	nt
COc1ccccc1Cc1c(-c2ccccc2)nc2ccc(Cl)cn12	-0.9	nt	11.8	nt	nt	nt	nt	nt	nt	nt
CC1CCCN(c2cccc3c2S(=O)(=O)N([C@H](C)c2ccccc2)C[C@@H](COCc2ccccc2)O3)C1 (stereo partly drawn)	-1.0	nt	-15.7	nt	nt	nt	nt	nt	nt	nt
COc1cc(C)ccc1OCc1cc(C(=O)N2C[C@H]3CC[C@H]2C3)no1	0.1	-4.3	102.4*	-3.7	12.5	3.2	7.2	-0.4	2.0	0.3
